In ChEMBL document CHEMBL4130514, “Sporothriolide-Related Compounds from the Fungus Hypoxylon monticulosum CLL-205 Isolated from a Sphaerocladina Sponge from the Tahiti Coast” (J Nat Prod, 2017):
Activity calls are given as the source filed them. The rule behind the calls is not given here.

What was measured:
HCT-116 = experiment: Antiproliferative activity against human HCT116 cells after 72 hrs by MTT assay; type: functional, cell-based; conditions: for IC50: HCT-116, 72 h
Procedure, shortened: (§1)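 Tetrazolium colorimetric proliferation assay in HCT-116 (colon carcinoma), PC-3 (prostate) and MCF-7 (breast) cells grown in DMEM with 10% fetal calf serum plus penicillin, streptomycin and fungizone. After 24 h growth, cells were treated with compounds from 100 μM to 10 nM, given in DMSO at 1% to 3% final. MTS was added at 72 h and absorbance was read at 490 nm against untreated cells. IC50 was determined from separate duplicate experiments.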

Bacillus subtilis = experiment: Antibacterial activity against Bacillus subtilis; type: functional, organism-based
Micrococcus luteus = experiment: Antibacterial activity against Micrococcus luteus; type: functional, organism-based
MCF7 = experiment: Antiproliferative activity against human MCF7 cells after 72 hrs by MTT assay; type: functional, cell-based; procedure, shortened: as §1
Escherichia coli = experiment: Antibacterial activity against Escherichia coli; type: functional, organism-based
PC-3 = experiment: Antiproliferative activity against human PC3 cells after 72 hrs by MTT assay; type: functional, cell-based; procedure, shortened: as §1
[1] = Inhibition of hyaluronidase (unknown origin); set-up: species or system Homo sapiens

| IC50 (HCT-116) [µM] | IC50 (MCF7; MCF7, 72 h) [µM] | IC50 (PC-3; PC-3, 72 h) [µM] | IC50 [1] [µM] | Compound | Activity (Bacillus subtilis) | Activity (Micrococcus luteus) | Activity (Escherichia coli) | Activity (HCT-116) | Activity (MCF7) | Activity (PC-3) |
| --- | --- | --- | --- | --- | --- | --- | --- | --- | --- | --- |
| 7.1 | 4 | 6.4 | – | C=C1C(=O)O[C@@H]2[C@H]1C(=O)O[C@@H]2CCCCCC | inactive | inactive | inactive | – | – | – |
| 18 | – | – | – | C=C(C(=O)O)[C@H]1C[C@@H](CCCCCC)OC1=O | inactive | inactive | inactive | – | – | – |
| – | – | – | 320 | CC1(C)[C@@H](O[C@H]2O[C@H](C(=O)O)[C@@H](O)[C@H](O)[C@H]2O[C@@H]2O[C@H](C(=O)O)[C@@H](O)[C@H](O)[C@H]2O)CC[C@]2(C)[C@H]3C(=O)C=C4[C@@H]5C[C@@](C)(C(=O)O)CC[C@]5(C)CC[C@@]4(C)[C@]3(C)CC[C@@H]12 [GLYCYRRHIZIN] | – | – | – | – | – | – |
| – | – | – | 300 | CCCCCC[C@H]1OC(=O)[C@@H]2[C@H]1OC(=O)[C@]21CCC=C[C@H]1/C=C/[C@@H]1O[C@H](C)C[C@@H]1O | inactive | inactive | inactive | inactive | inactive | inactive |
